# Assay outcomes deposited in PubChem BioAssay by several laboratories.
# Cardio protect – protects H9c2 cardiomyocytes from peroxide injury | 360,000 compounds, 0.63% hits | protection from H2O2 cell death, % at 20 µM | H2O2 injury protection, ATPLite, 2 h | AID 588492;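 active means compounds giving at least 50% protection of heart cells from peroxide-induced death in the single-dose screen, raw or plate-pattern-corrected value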;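 further: 0% = DMSO wells with peroxide and 100% = DMSO wells without peroxide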
# Neddyl block – inhibitors of human cullin neddylation | inhibition, % at 25 µM | AID 651699 | TR-FRET cullin neddylation, biochemical | P61081+Q13564 | 360,000 compounds, 0.58% hits; in the data active means inhibition above about 36%
# ASAP1 GAP inh – blocks human ASAP1-stimulated Arf1 GTP hydrolysis | GDP FP detection | Q9ULH1 | inhibition, % at 16.5 µM | 360,000 compounds, 0.19% hits; in the data active means inhibition above about 25%;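 further: 0% = vehicle with enzyme and substrate and 100% = no enzyme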
# Target sequence (Q9ULH1 325-724 limits assumed): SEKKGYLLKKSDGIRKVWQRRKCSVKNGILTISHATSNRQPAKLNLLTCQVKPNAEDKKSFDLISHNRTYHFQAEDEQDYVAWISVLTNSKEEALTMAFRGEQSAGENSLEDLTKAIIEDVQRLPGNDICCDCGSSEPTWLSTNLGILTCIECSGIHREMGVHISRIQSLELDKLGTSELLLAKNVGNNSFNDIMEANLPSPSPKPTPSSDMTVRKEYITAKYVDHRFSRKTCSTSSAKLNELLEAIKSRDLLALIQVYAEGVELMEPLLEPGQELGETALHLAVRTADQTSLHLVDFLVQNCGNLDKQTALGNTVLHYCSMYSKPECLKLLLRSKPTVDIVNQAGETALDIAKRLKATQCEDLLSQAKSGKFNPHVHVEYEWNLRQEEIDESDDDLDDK
# ARFGAP1 inhibitor – inhibitors of rat ARFGAP1; inhibition, % at 16.5 µM; Arfgap1-stimulated ARF1 GTP hydrolysis, GDP FP detection; 360,000 compounds, 0.26% hits; Q62848;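 active means inhibition above a per-plate limit, mean inhibition of low control wells plus 3 SD, cut at about 25% in these data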;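 further: 0% = DMSO wells with enzyme and 100% = wells lacking Arfgap1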
#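 material = rat Arfgap1 catalytic domain, aa 1-136 | also added = human ARF1(Δ1-17)-GTP substrate | compound dosing = one concentration, 16.5 µM, DMSO 1.26% | times = GTP hydrolysis reaction 2 h at 25 °C | measured by = FP, GDP Alexa 633 tracer displaced from anti-GDP antibody, 620/688 nm | evaluation = percent inhibition of Arfgap1-stimulated GTP hydrolysis | replication = single well per compound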
# Neddyl conf – confirmation of human cullin neddylation inhibitors; shares compounds with Neddyl block; TR-FRET cullin neddylation biochemical assay; calls only at 25 µM; 1,800 compounds, 13% hits; AID 652217; in the data active means inhibition above about 40%;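 further: neddylation substrate is the cullin 1 ring ligase complex with SKP2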
# Numbers without * were called inactive; i = inactive; · = no result given; + = active, no number. Only some compounds are listed: those with a hit (about 1.6% of all), similar ones and a draw of the others.
SMILES,Cardio protect,Neddyl block,ASAP1 GAP inh,ARFGAP1 inhibitor,Neddyl conf
COc1ccc(-c2cc(C(=O)N3CCC3)c3ccccc3n2)cc1OC,0.7,27.6,5.2,0.9,·
OC[C@@H]1CN(Cc2cccs2)C[C@H](n2cnc3c(N4CCCC4)ncnc32)O1,9.7,2.3,4.7,-10.0,·
CN(C)CCSc1nc(N)c2c3c(sc2n1)CN(C)CC3,4.5,38.7*,13.5,-15.5,i
CCOC(=O)C1CCN(S(=O)(=O)c2ccc(OC)c(OC)c2)CC1,1.5,4.6,7.8,-2.9,·
COCCNC(=O)C(c1ccc(C)o1)N(C(=O)c1snc(C(N)=O)c1N)c1cccc(C)c1 (stereo not drawn),7.0,44.5*,-0.4,12.7,i
Cc1ccc2c(c1)COc1c3ccc(C(=O)NCC4CC4)cc3nn1-2,-2.8,46.5*,6.3,-12.4,+
CC(NC(=O)c1cccc(N(C)C)c1)c1ccc(-n2ccnc2)cc1 (stereo not drawn),1.8,41.1*,0.1,-0.1,i
CC(C)(C)c1csc(NC(=O)c2ccccc2O)n1,-19.1,·,-10.0,8.1,·
CCOc1ccc(NC(=O)COC(=O)c2ccc3ncsc3c2)cc1OCC,-11.5,65.1*,-7.1,-10.8,i
CCOc1ccccc1N(C(=O)c1snc(C(N)=O)c1N)C(C(=O)NCC1CCCO1)c1ccc2ncccc2c1 (stereo not drawn),-5.6,51.8*,-3.3,6.0,i
Cc1ccc(C2NC(=O)c3c(sc4c3CCN(C)C4)N2)o1 (stereo not drawn),0.2,43.5*,1.5,15.4,i
COc1ccccc1Cc1c(C(C)(C)C)nc2c(C)cc(Br)cn12,·,·,2.6,0.0,·
CCC12CCCN3CCc4c(n(c5ccccc45)C(O)(C(=O)OC)C1)C32 (stereo not drawn),7.9,27.9,-7.3,-3.8,·
CC[C@]12CCCN3CCc4c(n(c5ccccc45)[C@](O)(C(=O)OC)C1)[C@@H]32,-7.8,43.3*,3.8,4.0,i
Cc1ccc(-n2c(O)c(/C=N/NC(=O)C3COc4ccccc4O3)c3ccccc3c2=O)cc1 (stereo not drawn),39.3,43.6*,2.5,-1.2,i
CN(C(=O)COC(=O)c1c2c(nc3ccccc13)/C(=C/c1cccc([N+](=O)[O-])c1)CCC2)C1CCS(=O)(=O)C1 (stereo not drawn),11.6,5.0,-9.0,-5.9,·
CCOC(=O)C1=CCN(S(C)(=O)=O)C1c1ccc(Cl)cc1 (stereo not drawn),·,·,-3.4,0.9,·
CC(=O)Nc1cccc(C(=O)NC(C)c2ccc(-n3ccnc3)cc2)c1 (stereo not drawn),2.8,2.5,0.6,15.4,·
Cc1cc(=O)oc2c(C)c(OCC(=O)N(C)C)ccc12,4.9,41.0*,-0.4,6.1,i
CCSc1nc2sc3c(c2c(=O)[nH]1)CCCC3,-6.8,-15.9,5.8,4.5,·
CC(C)(C)S(=O)(=O)N1C[C@H]2CC(=O)C(CCO)=C2[C@@H]1CCO,·,·,-8.7,1.8,·
COC(=O)c1ccc2c(=O)n(CCCCCC(=O)O)c(=O)[nH]c2c1,1.4,47.6*,-10.0,-0.6,·
CS(=O)(=O)c1ccc(S(=O)(=O)NCC2CCN(C(=O)C(=O)c3cc4ccccc4o3)CC2)cc1,·,·,-9.9,1.9,·
COc1ccc(-c2csc(NC(=O)Cc3ccccc3)n2)cc1OC,4.1,-4.0,6.0,3.6,·
CC1CCCCC1NC(=O)c1c(O)nc2ccccn2c1=O (stereo not drawn),2.9,40.2*,-4.2,-9.0,i
SMILES,Cardio protect,Neddyl block,ASAP1 GAP inh,ARFGAP1 inhibitor,Neddyl conf
COCc1cc(C)nc2sc(C(=O)OC)c(N)c12,2.3,42.9*,-3.7,4.7,·
CCN(CC)c1ncnc2c1ncn2[C@H]1CN(Cc2ccc(OC)cc2)C[C@@H](CO)O1,5.6,4.4,-0.3,-17.0,·
Cc1ccc(S(=O)(=O)N2[C@H](CC(=O)c3ccc(F)cc3)OC[C@@H]2C(C)C)cc1,·,-6.1,8.6,-1.9,·
CCCCn1nnnc1C(c1cc2ccccc2o1)N(Cc1ccccc1)Cc1ccccc1 (stereo not drawn),·,-7.7,0.3,-0.8,·
CC(Oc1cc2oc(=O)c3c(c2cc1Cl)CCC3)C(=O)NCc1cccnc1 (stereo not drawn),0.4,42.6*,2.6,-11.7,i
COc1cccc(-c2cc(C(=O)NC3CCCC3)c3ccccc3n2)c1,-0.5,10.8,2.5,6.5,·
Clc1ccc(-c2nc3cnccn3c2Nc2ccc3c(c2)OCO3)cc1,7.4,40.6*,1.0,-2.4,i
NC(=O)c1nsc(C(=O)N(c2ccccc2)C(C(=O)NCC2CCCO2)c2ccc3ncccc3c2)c1N (stereo not drawn),32.0,·,-3.0,6.9,·
COc1ccc(N2CCN(C(=O)c3cc(=O)[nH]c4ccccc34)CC2)cc1,-4.0,-2.7,0.0,-5.4,·
